# Experimental data as given in ChEMBL document CHEMBL1145082 (J Med Chem, 2003).
# Key:
# [1] = molecular target: Tyrosine-protein kinase Blk (Homo sapiens) (UniProt P51451); test: Inhibition of Blk (B lymphocyte kinase) at 10 uM; design: scale not given: the % may be the effect or the level left
# How it was run: (§1)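 Outsourced selectivity panel. Each kinase phosphorylated its own peptide or protein substrate in the presence of 10 µM compound and 10 µM ATP, within the linear time range. Activity given as mean percent of control incubations from duplicate determinations.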
# [2] = molecular target: Calcium/calmodulin-dependent protein kinase type IV (Homo sapiens) (UniProt Q16566); test: Inhibition of Calcium/calmodulin-dependent protein kinase type IV at 10 uM; design: scale not given: the % may be the effect or the level left; how it was run: as §1
# Calcium/calmodulin-dependent protein kinase type IV (Homo sapiens), sequence (Q16566 whole entry): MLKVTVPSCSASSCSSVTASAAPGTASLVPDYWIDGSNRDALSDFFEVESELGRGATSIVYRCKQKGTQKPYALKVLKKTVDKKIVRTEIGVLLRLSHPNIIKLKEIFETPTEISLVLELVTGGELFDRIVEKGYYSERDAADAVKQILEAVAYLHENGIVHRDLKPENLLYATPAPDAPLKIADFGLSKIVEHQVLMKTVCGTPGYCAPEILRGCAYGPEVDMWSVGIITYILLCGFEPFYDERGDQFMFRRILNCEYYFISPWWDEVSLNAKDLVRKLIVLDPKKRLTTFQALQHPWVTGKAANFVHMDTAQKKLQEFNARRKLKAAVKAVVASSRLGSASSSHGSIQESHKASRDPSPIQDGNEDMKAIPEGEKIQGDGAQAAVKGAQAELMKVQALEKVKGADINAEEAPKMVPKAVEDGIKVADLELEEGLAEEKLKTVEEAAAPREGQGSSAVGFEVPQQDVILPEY
# [3] = molecular target: Cyclin-dependent kinase 2/cyclin E (Homo sapiens) (UniProt P24864+P24941+O96020); test: Inhibition of Cyclin-dependent kinase 2-cyclin E at 10 uM; format: protein-complex assay; design: scale not given: the % may be the effect or the level left; how it was run: as §1
# [4] = Inhibition of Casein Kinase I; design: species or system Rattus norvegicus
# How it was run: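 Reaction started with 30–150 ng kinase, run 1 h at 30 °C. Peptides captured on streptavidin plates and counted. IC50 from 6–10 concentrations; ≥3 experiments in duplicate; ± SEM.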
# [5] = molecular target: Casein kinase II (Homo sapiens) (UniProt P67870+P68400+P19784); test: Inhibition of human Casein kinase II at 10 uM; format: protein-complex assay; design: scale not given: the % may be the effect or the level left; how it was run: as §1
# [6] = molecular target: Cyclin-dependent kinase 7/ cyclin H (Homo sapiens) (UniProt P51946+P50613); test: Inhibition of cyclin-dependent kinase 7-cyclin H at 10 uM; format: protein-complex assay; design: scale not given: the % may be the effect or the level left; how it was run: as §1
# [7] = Increased glycogen synthase activity in HEK293 cells; format: functional, cell-based; conditions: Homo sapiens
# How it was run: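 HEK293 cells starved of serum and glucose for 3 h, then exposed to compound or vehicle for 90 min at 37 °C. Cells lysed by three freeze–thaw cycles and lysates clarified. GS activity read as 14C-UDP-glucose incorporation into glycogen, with and without glucose 6-phosphate. EC50 from 6–10 concentrations; ≥3 experiments in duplicate; mean ± SEM.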
# [8] = molecular target: Inhibitor of nuclear factor kappa-B kinase subunit beta (Homo sapiens) (UniProt O14920); test: Inhibition of I-kappa-B-kinase beta at 10 uM; design: scale not given: the % may be the effect or the level left; how it was run: as §1
# Inhibitor of nuclear factor kappa-B kinase subunit beta (Homo sapiens), sequence (O14920 whole entry): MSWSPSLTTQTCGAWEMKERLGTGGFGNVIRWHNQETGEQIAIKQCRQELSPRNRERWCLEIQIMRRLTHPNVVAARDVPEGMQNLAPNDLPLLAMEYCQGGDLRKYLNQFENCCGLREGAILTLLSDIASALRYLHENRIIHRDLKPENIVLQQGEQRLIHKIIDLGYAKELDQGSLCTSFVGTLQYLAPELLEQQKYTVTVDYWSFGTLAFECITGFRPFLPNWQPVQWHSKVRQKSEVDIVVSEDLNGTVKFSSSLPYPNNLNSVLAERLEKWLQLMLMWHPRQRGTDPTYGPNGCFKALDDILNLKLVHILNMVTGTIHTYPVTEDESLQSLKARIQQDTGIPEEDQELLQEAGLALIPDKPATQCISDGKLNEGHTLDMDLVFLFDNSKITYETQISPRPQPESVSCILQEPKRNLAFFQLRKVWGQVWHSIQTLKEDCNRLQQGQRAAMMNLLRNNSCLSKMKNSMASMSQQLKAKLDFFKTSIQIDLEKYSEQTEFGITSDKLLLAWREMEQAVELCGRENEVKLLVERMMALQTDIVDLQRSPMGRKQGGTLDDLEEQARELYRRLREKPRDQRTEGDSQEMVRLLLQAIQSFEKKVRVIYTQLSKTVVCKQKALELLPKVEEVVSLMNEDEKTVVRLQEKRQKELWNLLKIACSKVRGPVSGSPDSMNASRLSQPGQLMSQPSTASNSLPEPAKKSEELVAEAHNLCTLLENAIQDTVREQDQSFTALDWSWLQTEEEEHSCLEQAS
# [9] = molecular target: Inhibitor of nuclear factor kappa-B kinase subunit alpha (Homo sapiens) (UniProt O15111); test: Inhibition of I kappa-B kinase alpha (IKK) at 10 uM; design: scale not given: the % may be the effect or the level left; how it was run: as §1
# [10] = molecular target: Mitogen-activated protein kinase 1 (Mus musculus) (UniProt P63085); test: Inhibition of mouse Mitogen-activated protein kinase 2 at 10 uM; design: scale not given: the % may be the effect or the level left
# How it was run: (§2)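 Upstate kinase selectivity panel: each kinase phosphorylated its peptide or protein substrate with 10 µM compound present and 10 µM ATP. Reactions were linear with time. Activity is reported as the mean percentage of control incubations, from duplicate determinations.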
# [11] = molecular target: Dual specificity mitogen-activated protein kinase kinase 7 (Homo sapiens) (UniProt O14733); test: Inhibition of human Mitogen activated protein kinase kinase 7 beta at 10 uM; design: scale not given: the % may be the effect or the level left; how it was run: as §1
# Dual specificity mitogen-activated protein kinase kinase 7 (Homo sapiens), sequence (O14733 whole entry): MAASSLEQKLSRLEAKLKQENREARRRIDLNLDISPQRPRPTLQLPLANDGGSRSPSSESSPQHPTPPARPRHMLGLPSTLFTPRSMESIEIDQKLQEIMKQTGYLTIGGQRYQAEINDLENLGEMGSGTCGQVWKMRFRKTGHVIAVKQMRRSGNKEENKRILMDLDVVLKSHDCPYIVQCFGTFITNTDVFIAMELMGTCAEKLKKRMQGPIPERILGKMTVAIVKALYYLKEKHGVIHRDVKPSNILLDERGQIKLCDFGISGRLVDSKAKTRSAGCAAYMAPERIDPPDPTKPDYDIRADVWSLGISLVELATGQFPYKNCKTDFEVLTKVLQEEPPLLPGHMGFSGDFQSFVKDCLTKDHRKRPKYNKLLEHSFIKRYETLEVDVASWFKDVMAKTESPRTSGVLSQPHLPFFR
# [12] = molecular target: Mitogen-activated protein kinase 1 (Homo sapiens) (UniProt P28482); test: Inhibition of human Mitogen-activated protein kinase 1 at 10 uM; design: scale not given: the % may be the effect or the level left; how it was run: as §1
# [13] = molecular target: Protein kinase C beta type (Homo sapiens, UniProt P05771); test: Inhibition of human Protein kinase C beta 2 at 10 uM; design: scale not given: the % may be the effect or the level left; how it was run: as §1
# Protein kinase C beta type, sequence (P05771 2-671 limits assumed): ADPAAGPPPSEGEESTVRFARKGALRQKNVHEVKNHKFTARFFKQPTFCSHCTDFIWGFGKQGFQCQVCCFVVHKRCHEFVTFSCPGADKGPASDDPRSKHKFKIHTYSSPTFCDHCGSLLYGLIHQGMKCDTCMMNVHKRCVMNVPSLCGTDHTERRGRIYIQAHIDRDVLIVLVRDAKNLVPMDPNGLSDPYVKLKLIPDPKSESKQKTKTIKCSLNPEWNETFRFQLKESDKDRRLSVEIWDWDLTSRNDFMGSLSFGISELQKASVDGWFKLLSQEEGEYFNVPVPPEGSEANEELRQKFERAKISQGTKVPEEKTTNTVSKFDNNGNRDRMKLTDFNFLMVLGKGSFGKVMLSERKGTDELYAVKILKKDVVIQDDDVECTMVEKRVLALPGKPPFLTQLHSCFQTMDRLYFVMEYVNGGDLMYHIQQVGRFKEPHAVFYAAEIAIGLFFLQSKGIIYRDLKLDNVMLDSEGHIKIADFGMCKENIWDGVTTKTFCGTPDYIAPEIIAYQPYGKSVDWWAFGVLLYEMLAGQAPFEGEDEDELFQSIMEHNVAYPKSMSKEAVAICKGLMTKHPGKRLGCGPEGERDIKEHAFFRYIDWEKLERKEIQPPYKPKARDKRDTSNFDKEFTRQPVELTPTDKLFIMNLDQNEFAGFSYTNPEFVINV
# Bos taurus = species: Bos taurus; test: Inhibition of bovine Protein kinase A at 10 uM; design: scale not given: the % may be the effect or the level left; how it was run: as §1
# [14] = molecular target: RAC-alpha serine/threonine-protein kinase (Homo sapiens) (UniProt P31749); test: Inhibition of human Protein kinase B alpha at 10 uM; design: scale not given: the % may be the effect or the level left; how it was run: as §1
# RAC-alpha serine/threonine-protein kinase (Homo sapiens), sequence (P31749 whole entry): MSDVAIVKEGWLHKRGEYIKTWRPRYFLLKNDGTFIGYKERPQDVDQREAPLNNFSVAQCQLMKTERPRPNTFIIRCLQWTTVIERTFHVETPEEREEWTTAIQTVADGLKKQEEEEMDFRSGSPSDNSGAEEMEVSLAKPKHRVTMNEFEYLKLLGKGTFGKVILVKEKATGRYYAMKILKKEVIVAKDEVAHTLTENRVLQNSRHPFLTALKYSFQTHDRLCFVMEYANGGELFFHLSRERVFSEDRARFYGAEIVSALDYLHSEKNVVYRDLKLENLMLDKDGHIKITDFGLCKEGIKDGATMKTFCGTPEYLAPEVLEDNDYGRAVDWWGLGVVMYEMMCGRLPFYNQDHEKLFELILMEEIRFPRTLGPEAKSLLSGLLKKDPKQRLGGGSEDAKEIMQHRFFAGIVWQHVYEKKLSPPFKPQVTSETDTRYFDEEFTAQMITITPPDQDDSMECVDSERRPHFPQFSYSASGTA
# [15] = molecular target: Serine/threonine-protein kinase N2 (Homo sapiens) (UniProt Q16513); test: Inhibition of human Protein kinase C related kinase 2 (PRK2) at 10 uM; design: scale not given: the % may be the effect or the level left; how it was run: as §1
# [16] = molecular target: Ribosomal protein S6 kinase alpha-3 (Homo sapiens) (UniProt P51812); test: (§3) Inhibition of Ribosomal S6 kinase 3 at 10 uM; design: scale not given: the % may be the effect or the level left; how it was run: as §1
# Ribosomal protein S6 kinase alpha-3 (Homo sapiens), sequence (P51812 whole entry): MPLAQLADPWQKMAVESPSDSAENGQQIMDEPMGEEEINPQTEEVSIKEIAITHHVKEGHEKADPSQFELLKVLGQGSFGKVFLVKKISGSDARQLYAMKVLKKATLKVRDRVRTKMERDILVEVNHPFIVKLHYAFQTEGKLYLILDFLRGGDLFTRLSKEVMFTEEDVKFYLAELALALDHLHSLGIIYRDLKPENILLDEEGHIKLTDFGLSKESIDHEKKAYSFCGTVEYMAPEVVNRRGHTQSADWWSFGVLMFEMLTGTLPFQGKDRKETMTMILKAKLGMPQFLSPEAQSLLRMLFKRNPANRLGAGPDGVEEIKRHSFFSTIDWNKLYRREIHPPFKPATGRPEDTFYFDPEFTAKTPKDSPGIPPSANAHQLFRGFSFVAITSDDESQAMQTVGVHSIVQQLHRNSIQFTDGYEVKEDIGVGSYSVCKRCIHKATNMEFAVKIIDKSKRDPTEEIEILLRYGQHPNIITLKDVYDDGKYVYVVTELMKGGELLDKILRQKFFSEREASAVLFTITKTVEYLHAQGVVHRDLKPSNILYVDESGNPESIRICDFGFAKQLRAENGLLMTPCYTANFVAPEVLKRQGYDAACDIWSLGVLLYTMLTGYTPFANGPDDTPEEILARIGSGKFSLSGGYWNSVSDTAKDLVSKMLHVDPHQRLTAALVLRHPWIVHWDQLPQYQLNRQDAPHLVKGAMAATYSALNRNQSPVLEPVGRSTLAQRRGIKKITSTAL
# [17] = molecular target: Ribosomal protein S6 kinase (P70S6K) (Homo sapiens) (UniProt Q9UBS0+P23443); test: Inhibition of human Ribosomal protein S6 kinase (p70S6K) at 10 uM; format: protein-complex assay; design: scale not given: the % may be the effect or the level left; how it was run: as §2
# [18] = molecular target: Mitogen-activated protein kinase 9 (Homo sapiens) (UniProt P45984); test: Inhibition of human c-Jun N-terminal kinase 2-alpha 2 at 10 uM; design: scale not given: the % may be the effect or the level left; how it was run: as §2
# Mitogen-activated protein kinase 9 (Homo sapiens), sequence (P45984 whole entry, looked up): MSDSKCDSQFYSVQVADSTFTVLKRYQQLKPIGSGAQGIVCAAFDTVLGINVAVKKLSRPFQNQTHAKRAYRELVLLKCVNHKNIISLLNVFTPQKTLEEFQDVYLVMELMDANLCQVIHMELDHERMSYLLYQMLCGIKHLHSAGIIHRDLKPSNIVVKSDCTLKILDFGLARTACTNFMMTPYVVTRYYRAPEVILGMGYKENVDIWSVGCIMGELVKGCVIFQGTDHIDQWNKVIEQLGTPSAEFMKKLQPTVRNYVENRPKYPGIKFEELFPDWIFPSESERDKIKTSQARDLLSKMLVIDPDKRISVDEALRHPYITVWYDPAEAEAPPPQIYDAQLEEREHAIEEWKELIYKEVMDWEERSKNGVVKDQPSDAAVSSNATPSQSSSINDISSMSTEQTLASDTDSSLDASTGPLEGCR
# [19] = molecular target: Mitogen-activated protein kinase 8 (Homo sapiens) (UniProt P45983); test: Inhibition of human c-Jun N-terminal kinase 1-alpha 1 at 10 uM; design: scale not given: the % may be the effect or the level left; how it was run: as §2
# Mitogen-activated protein kinase 8 (Homo sapiens), sequence (P45983 whole entry): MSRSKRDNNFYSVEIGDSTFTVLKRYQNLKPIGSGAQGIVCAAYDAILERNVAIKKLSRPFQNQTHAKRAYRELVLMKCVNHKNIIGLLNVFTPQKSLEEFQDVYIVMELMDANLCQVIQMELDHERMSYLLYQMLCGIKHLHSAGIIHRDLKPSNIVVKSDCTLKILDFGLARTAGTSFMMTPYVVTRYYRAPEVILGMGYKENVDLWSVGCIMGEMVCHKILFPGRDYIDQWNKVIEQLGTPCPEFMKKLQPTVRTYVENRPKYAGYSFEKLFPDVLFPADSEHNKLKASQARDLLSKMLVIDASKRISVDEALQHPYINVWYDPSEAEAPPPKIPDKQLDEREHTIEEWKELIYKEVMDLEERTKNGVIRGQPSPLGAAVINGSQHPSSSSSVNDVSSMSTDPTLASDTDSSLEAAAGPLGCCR
# [20] = molecular target: Tyrosine-protein kinase Lck (Homo sapiens) (UniProt P06239); test: Inhibition of human p56 Lck tyrosine kinase at 10 uM; design: scale not given: the % may be the effect or the level left; how it was run: as §2
# Tyrosine-protein kinase Lck (Homo sapiens), sequence (P06239 2-509 limits assumed): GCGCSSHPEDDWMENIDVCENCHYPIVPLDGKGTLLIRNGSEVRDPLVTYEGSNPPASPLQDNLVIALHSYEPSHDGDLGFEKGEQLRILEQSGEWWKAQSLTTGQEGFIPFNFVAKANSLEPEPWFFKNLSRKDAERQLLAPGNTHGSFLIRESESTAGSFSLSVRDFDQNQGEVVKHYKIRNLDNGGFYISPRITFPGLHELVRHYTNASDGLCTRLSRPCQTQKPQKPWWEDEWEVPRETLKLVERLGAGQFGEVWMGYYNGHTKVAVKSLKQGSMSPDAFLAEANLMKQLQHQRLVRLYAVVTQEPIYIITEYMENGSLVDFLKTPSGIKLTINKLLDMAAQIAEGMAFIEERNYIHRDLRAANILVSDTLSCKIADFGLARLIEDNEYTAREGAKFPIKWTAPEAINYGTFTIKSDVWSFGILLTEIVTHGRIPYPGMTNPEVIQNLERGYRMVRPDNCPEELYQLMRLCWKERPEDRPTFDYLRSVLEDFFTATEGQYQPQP
# [21] = molecular target: Insulin receptor (Homo sapiens) (UniProt P06213); test: Inhibition of Insulin receptor at 10 uM; design: scale not given: the % may be the effect or the level left; how it was run: as §1
# [22] = molecular target: Mitogen-activated protein kinase 8 (Homo sapiens) (UniProt P45983); test: Inhibition of human JNK1-alpha-1 at 10 uM; design: scale not given: the % may be the effect or the level left; how it was run: as §1
# [23] = molecular target: Serine/threonine-protein kinase N2 (Homo sapiens) (UniProt Q16513); test: Inhibition of human protein kinase C-related protein kinase 2 (PRK2) at 10 uM; design: scale not given: the % may be the effect or the level left; how it was run: as §2
# [24] = molecular target: Ribosomal protein S6 kinase alpha-3 (Homo sapiens) (UniProt P51812); test: as §3; how it was run: as §1
structure (smiles),measurement,setting,value
O=C1NC(=O)C2=C1c1cn(c3ncccc13)CCOCCOCCOCCn1cc2c2cccnc21,Activity,[1],90%
same,Activity,[2],84%
same,Activity,[3],67%
same,IC50,[4],> 10000 nM
same,Activity,[5],105%
same,Activity,[6],85%
same,EC50,[7],60 nM
same,Activity,[8],97%
same,Activity,[9],100%
same,Activity,[10],85%
same,Activity,[11],129%
same,Activity,[12],106%
same,Activity,[13],15%
same,Activity,Bos taurus,88%
same,Activity,[14],97%
same,Activity,[15],92%
same,Activity,[16],21%
same,Activity,[17],92%
same,Activity,[18],76%
same,Activity,[19],78%
same,Activity,[20],194%
O=C1NC(=O)C2=C1c1cn(c3ncccc13)CCOCCOCCOCCOCCn1cc2c2cccnc21,Activity,[1],96%
same,Activity,[2],88%
same,Activity,[3],100%
same,IC50,[4],> 10000 nM
same,Activity,[5],102%
same,Activity,[6],86%
same,EC50,[7],390 nM
same,Activity,[8],101%
same,Activity,[9],98%
same,Activity,[21],92%
same,Activity,[22],98%
same,Activity,[10],88%
same,Activity,[11],132%
same,Activity,[13],69%
same,Activity,Bos taurus,94%
same,Activity,[14],102%
same,Activity,[23],104%
same,Of control,[24],63%
same,Activity,[17],93%
same,Activity,[18],97%
same,Activity,[20],174%
